This is an account of results in ChEMBL document CHEMBL4513216, “Probing the Open Global Health Chemical Diversity Library for Multistage-Active Starting Points for Next-Generation Antimalarials” (ACS Infect Dis, 2020).

This data set can be described thus: Toxicity liver stage against HepG2, at 10uM. The arrangement: test concentration 10 uM, cell line HepG2-A16-CD81EGFP. To be noted: human, HepG2-A16-CD81EGFP cells; read-out: INHIBITION
It is filed as cell-based. The gist of the method: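 Uninfected HepG2-A16-CD81EGFP cells, 3 × 10^3 per well, 1536-well, plated on prespotted compound at 10 μM final, parasite-free screening media added to match infected plates; puromycin 10 μM positive, DMSO 0.5% negative; run in parallel with 48 h PbLuc assay at 37 °C, 5% CO2; viability by CellTiter-Glo luminescence, normalized to controls.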
As for `O=C(CN1C(=O)CCC1=O)N1CCOCC1`, the cytotoxicity at 10 µM amounted to 2.48%.
With `COc1ncc(C(=O)NCc2ccc(Br)cc2)cn1` the figure was 48.6%.
For `O=C(Nc1cnccn1)[C@H]1C[C@H]2OCC[C@H]2N(c2ncc(F)cn2)C1`, the cytotoxicity at 10 µM stood at 16.4%.
With `CC(C)N1CCC(c2ccnc3c(C(=O)N4CCCC4)ncn23)CC1` the figure was -5.49%; with `CC(=O)Nc1ccc2c(c1)C1(CCOCC1)C(=O)N2c1ccsc1`, 5.56%.
With `O=C1CC(c2cccs2)Cc2[nH]c(=O)c(C(=O)NC3CCCC3)cc21` (stereo not given) the figure was 80.5%.
With `Cc1cc(-c2cnc(N3CCC(O)CC3)nc2C(C)C)on1` the figure was 66.4%.
`NC(=O)CN1CCCC(c2cncc(Nc3ncccn3)n2)C1` (stereo not given): the cytotoxicity at 10 µM was -2.61%.
The figure for `CCS(=O)(=O)N1CCC(C(=O)NC(Cc2ccsc2)c2nccs2)CC1` (stereo not given) is -2.72%.
With `C[C@]1(O)CN(CCO)CC[C@@H]1Oc1cccc(F)c1` the figure was -6%.
With `Cc1ncsc1-c1nnc(C2CCN(Cc3ccccc3F)CC2)o1` the figure was -10.2%; with `CC(=O)NC[C@]1(O)CCN(C(=O)c2ccc3c(c2)OCO3)C[C@H]1O`, -9.91%; with `Cn1nc(C2CCNCC2)c2c(C(=O)NC3CC3)cc(C3CC3)nc21`, 16.2%.
Turning to `CN1CCN(C(=O)c2cn(-c3ccc(C(F)(F)F)cn3)nn2)CC1`, the cytotoxicity at 10 µM is -63%.
In the case of `Cc1ccc(OCC(=O)Nc2ccc(S(C)(=O)=O)cc2)cc1C`, the cytotoxicity at 10 µM was -2.4%.
The figure for `NC(=O)C(NCc1cccs1)c1ccccc1` (stereo not given) is -41.5%; for `c1cnnc(N2CCCC(NCc3nc(-c4ccsc4)no3)C2)c1` (stereo not given) it is 7.79%; for `Cc1cccc(C(=O)N2CCCN(CCCSCC#N)CC2)c1` it is -150%.
The figure for `Cc1ccc(C(=O)N2CCCC(n3cncn3)C2)o1` (stereo not given) is 4.35%.
Turning to `COC(=O)c1ccc(CNC(=O)Nc2ccc(=O)n(C)c2)cc1`, the cytotoxicity at 10 µM was -6.8%.
The figure for `OC1CCN(c2ccc(CNc3nc4ccccc4s3)cc2F)CC1` is 1.71%; for `Cc1nnc2n1CC(CNc1cnc3ccccc3n1)CC2` (stereo not given) it is -41.5%; for `NC(=O)C1=NC2=NS(=O)(=O)c3ccccc3N2N1Cc1ccc(Cl)cc1` it is 1.75%.
With `CC(=O)N(CCc1ccccc1)CC(=O)NC(C)(C)C#N` the figure was 8.06%.
With `CN(Cc1ccc(Cl)s1)C(=O)Nc1ccc(N(C)C)nc1` the figure was -1.73%; with `CCN(C(=O)CCOC)C(c1ccc(Cl)cc1)c1ccccn1` (stereo not given), 1.88%; with `CNS(=O)(=O)CCCN(C)Cc1cc(C)ccc1OC`, -61%.
With `Cc1ccccc1CN(C)CC(O)COCc1ccccc1Cl` (stereo not given), the cytotoxicity at 10 µM was found to be 8.49%.
Regarding `COc1cc(F)c(NCc2nc3ccccc3n2C)cc1OC`, the cytotoxicity at 10 µM was 26.5%.
Consider `CC(C)(C)c1nc(CN(Cc2cccs2)C2CCS(=O)(=O)C2)cs1` (stereo not given), for which the cytotoxicity at 10 µM turned out to be 16%.
With `CN1CCN(Cc2cnc3n2CCN(C(=O)c2ccoc2)C3)CC1` the figure was -80.7%; with `COCC1CN(C(=O)CC2Cc3ccccc3C2)Cc2c1cnn2C` (stereo not given), -75.4%.
The figure for `CC(=O)N1CCC2(CCCN(Cc3ccc(Cl)c(C(F)(F)F)c3)C2)C1` (stereo not given) is 3.22%; for `COCC(=O)Nc1ccccc1Sc1c(C)n[nH]c1C` it is -10.2%.
The figure for `CC(CN1CCCCCC1)NCc1cc(-c2ccco2)on1` (stereo not given) is 1.56%.
In the case of `Cc1ncc2c(c1-c1noc(-c3cscn3)n1)CCNC2`, the cytotoxicity at 10 µM was -3.37%.
Regarding `COc1cc(Cc2nc3c([nH]2)CC(C)(C)CNC3=O)cc(OC)c1`, the cytotoxicity at 10 µM is -6.27%.
Turning to `O=C(CSCC1CC1)N1CCCN(c2ccc(F)cc2)CC1`, the cytotoxicity at 10 µM is -4.43%.
As for `COc1ccc(C(=O)C2CCCN(c3cc(N)ncn3)C2)c(C)c1` (stereo not given), the cytotoxicity at 10 µM came out at 5.31%.
The figure for `COCCC1(C(=O)O)CCCN(C(=O)c2cc(Cl)ccc2F)C1` (stereo not given) is -2.79%; for `CCCc1nc(N2CCC(CCO)CC2)c2cnn(C)c2n1` it is 2.28%; for `O=C(NCc1nnc2n1CCCC2)c1ccc(C2CCCO2)s1` (stereo not given) it is 15.7%.
Take `COCC(=O)N1C[C@H]2CNC[C@@]2(C(=O)NCc2cc(C)n[nH]2)C1`: the cytotoxicity at 10 µM was 8.29%.
Turning to `N[C@@H]1c2ccccc2C2(CCN(c3cc(C(F)(F)F)ccn3)CC2)[C@H]1O`, the cytotoxicity at 10 µM was 0.106%.
With `COc1nccnc1-c1cc(NC2CCCC2)nc2[nH]ccc12` the figure was 1.97%; with `Cc1ccc2nc(C)c(C)c(C(=O)N[C@H]3COC[C@@H]3N3CCCC3)c2c1`, -45.8%.
As for `CCc1nn(C)c(Cl)c1CN1C[C@@H](NC(=O)N(C)C)[C@H](C(C)C)C1`, the cytotoxicity at 10 µM is 11.4%.
As for `COc1cccc(NC(=O)NCC2CCCN(C3CCOCC3)C2)c1` (stereo not given), the cytotoxicity at 10 µM was -2.48%.
For `Cn1cc(-c2c(C#N)c(N)nc3c2CCc2[nH]ccc2-3)cn1`, the cytotoxicity at 10 µM is -4.37%.
For the molecule `Cn1ccnc1-c1ccc(NC[C@H]2CCc3ccccc3O2)nn1`, the cytotoxicity at 10 µM is -5.71%.
With `O=C(NCCC1CCCCO1)c1cc(COc2cncc(Cl)c2)on1` (stereo not given) the figure was -1.73%; with `Cc1ccccc1N1CCCN(C(=O)CCc2cccnc2)CC1`, -9.2%.
With `C[C@@H]1CN(Cc2nc(C(N)=O)no2)CC[C@@]1(O)C1CCOCC1`, the cytotoxicity at 10 µM was -38.5%.
For `COc1nc2c(cc1C(=O)N1CCCOC(Cn3cccn3)C1)CCC2` (stereo not given), the cytotoxicity at 10 µM is -52.1%.
With `Cc1cnn(CCNc2ncnc3c2CCN(CC2CCOC2)CC3)c1` (stereo not given) the figure was -4.24%.
Consider `O=C(NCCC1COc2ccccc2O1)c1ccc(N2CC(O)C2)nc1` (stereo not given), for which the cytotoxicity at 10 µM worked out at 72.1%.
With `Cc1cc(N(C)Cc2ncc[nH]2)nc(-c2ccccc2)n1` the figure was 1.68%.
For the molecule `Cc1ccc(C(=O)N(C)CCCc2cnn(C)c2)cc1N1CCNC1=O`, the cytotoxicity at 10 µM is -4.39%.
With `CCC[C@H]1CN(Cc2cc(C)no2)C[C@@H]1NC(=O)C1(COC)CCC1` the figure was 3.06%; with `CCc1ccccc1OCCN(C)C(=O)CN1CCCC1`, -50.4%; with `COCc1cc(NCCCSc2nnc(C)s2)ncn1`, 11.6%.
`CCCc1nc(C)cc(N2CCNC(C(=O)NCc3cccnc3)C2)n1` (stereo not given): the cytotoxicity at 10 µM was -7%.
Take `Cc1nc(N(C)C2CCCCC2)ncc1C(C)NC(=O)c1cscn1` (stereo not given): the cytotoxicity at 10 µM was -134%.
The figure for `Cc1c[nH]c(CN(C)c2nc(C3CCCC3)nc3c2cnn3C)n1` is -7.56%.
As for `CCS(=O)(=O)N(C)c1ccc(C(=O)N2CCCC(C)C2)cc1` (stereo not given), the cytotoxicity at 10 µM was -15.4%.
On to `CCC(=O)N1CCc2nc3cc(OC)c(OC)cc3c(=O)n2CC1`, for which the cytotoxicity at 10 µM stood at 2.65%.
In the case of `COc1ccc(C2=CCN(C(=O)C3CCS(=O)(=O)C3)CC2)cc1` (stereo not given), the cytotoxicity at 10 µM is -7.45%.
As for `COc1cc(C)nc(N2CCN(C(=O)CN(C)C(C)C)CC2)n1`, the cytotoxicity at 10 µM is -14.6%.
With `COc1ccc(-c2nc(CN3CCN(CCO)CC3)co2)cc1` the figure was -0.0868%; with `Cc1nc(CN(C)C2CCN(Cc3nc4ccccc4s3)C2)no1` (stereo not given), -4.27%; with `O=C(c1cnccn1)N1CCN(Cc2csc(-c3ccccc3)n2)CC1`, -3.32%.
As for `Cn1ccc(C(=O)N2CCN(c3cc(C#N)ccn3)CC2)cc1=O`, the cytotoxicity at 10 µM is -14.2%.
For the molecule `Cc1cnn(C2CCCN(C(=O)c3cc(C4CC4)on3)C2)c1` (stereo not given), the cytotoxicity at 10 µM is -11.4%.
Consider `Cc1noc(C2CCN(C(=O)c3ccc(NC4CC4)nc3)CC2)n1`, for which the cytotoxicity at 10 µM is -7.1%.
As for `Cn1cc(CCNC(=O)NCc2nnc3n2CCC3)cn1`, the cytotoxicity at 10 µM was -6.08%.
`CCCc1nc(CN2CCOC(CNc3cccnn3)C2)cs1` (stereo not given): the cytotoxicity at 10 µM is -6.71%.
Consider `CN(C(=O)c1cccc2[nH]ncc12)C1CCN(c2ccccn2)CC1`, for which the cytotoxicity at 10 µM came to 7.31%.
`c1cnc(N2CC[C@@H](N3CCOCC3)[C@@H]2Cc2ccncc2)nc1`: the cytotoxicity at 10 µM was 2.9%.
Regarding `Cc1ccc(CN2CCc3c(COCC4CC4)nn(C)c3C2)s1`, the cytotoxicity at 10 µM worked out at 6.35%.
Take `c1cnc(N2CCC3(COCc4cnc(-c5cccnc5)nc43)C2)nc1` (stereo not given): the cytotoxicity at 10 µM is 2.57%.
The figure for `CS(=O)(=O)N1CCC2(CCN(C(=O)c3cccnc3)CC2)C1` is 3.59%; for `COCCNC(=O)[C@H]1C[C@@H]2CCN(CCc3ccccc3)C[C@H]2O1` it is -70.3%.
The figure for `CCOCC1CN(C2CCCC2)Cc2cnn(CC3CCOCC3)c21` (stereo not given) is -9.13%.
For `N#Cc1cccc(CN2CCn3cc(Cn4cccn4)nc3C2)c1`, the cytotoxicity at 10 µM is -0.501%.
With `c1ccc(CO[C@@H]2CN(Cc3nccs3)[C@@H]3COC[C@@H]32)nc1` the figure was -104%; with `COCC(=O)NCc1cc(=O)n2c(n1)CN(C)CCC2`, -103%.
The figure for `O=C([C@H]1C[C@H]2OCC[C@H]2N(Cc2ccccc2F)C1)N1CCCCO1` is -72.2%.
With `Cc1cccc(CN2CCOC3(CCCN(CC(=O)N(C)C)C3)C2)n1` (stereo not given) the figure was -106%; with `Cc1ncoc1C(=O)N1C[C@H]2CCC[C@@]2(COCc2cccnc2)C1`, 4.53%.
As to `c1cncc(N2CCOCC3(CCCN(Cc4cccs4)C3)C2)c1` (stereo not given), the cytotoxicity at 10 µM amounted to 14.8%.
Regarding `Cc1nccc(NCc2cncc3c2CCN(S(C)(=O)=O)C3)n1`, the cytotoxicity at 10 µM was -99.4%.
The figure for `CC(C)N1CCO[C@@H]2CN(C(=O)Cc3cccs3)CC[C@@H]2C1` is -120%; for `CC(C)OCc1ncn2c1CN(Cc1ccoc1)CCC2` it is -75.7%; for `O=C(Nc1ccccc1)[C@H]1C[C@H]2CN(Cc3cccnc3)C[C@@H]1O2` it is -80%.
Turning to `CC1(C)[C@@H]2CC=C(CN3CCCn4nc(CCC(=O)O)cc4C3)[C@H]1C2`, the cytotoxicity at 10 µM was -40.2%.
